Assay results taken from ChEMBL document CHEMBL4819082, “Ximaoglaucumins A - F, new cembranoids with anti-inflammatory activities from the South China Sea soft coral Sarcophyton glaucum” (Bioorg Med Chem, 2021).

Experiments:
[1] = tested on: BV-2; experiment: Antiinflammatory activity against mouse BV2 cells assessed as reduction in LPS-induced NO production at 10 uM incubated for 2 hrs followed by LPS stimulation and measured after 24 hrs by Griess reagent based assay relative to control; assay type: functional; conditions: BV-2, 26 h
How it was run: (§1)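 BV-2 cells were seeded at 2.0×10^5 cells/mL in DMEM high-glucose with 10% FBS and grown 24 h at 37 °C, 5% CO₂. They were pretreated with compound for 2 h, then exposed to LPS at 100 ng/mL for 24 h. Medium was mixed 1:1 with Griess buffer for 15 min at room temperature and read at 540 nm. Nitrite came from a sodium nitrite standard curve and was normalized to the LPS-group mean (100%).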

[2] = Cytotoxicity against mouse BV2 cells assessed as cell viability at 10 uM measured after 24 hrs by MTT assay; assay type: cell-based, BV-2; conditions: read-out: Activity
How it was run: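 BV-2 cells were seeded at 1.25×10^4 cells/mL and grown 24 h at 37 °C, 5% CO₂. They were then exposed to compound for 24 h, with 0.5 mg/mL MTT added for the final 3 h. Absorbance was read at 490 nm, and viability was normalized to the untreated control mean (100%).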

[3] = tested on: BV-2; experiment: Antiinflammatory activity against mouse BV2 cells assessed as reduction in LPS-induced IL-1beta mRNA expression incubated for 2 hrs followed by LPS stimulation and measured after 6 hrs by qRT-PCR analysis; assay type: functional, cell-based; conditions: time 8.0 hrs
How it was run: (§2)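 BV-2 microglia were seeded at 1 × 10⁵ cells/mL, pretreated with compound for 2 h, then given LPS at 100 ng/mL for 6 h. Total RNA was extracted with Trizol and reverse-transcribed to cDNA, and IL-1β or IL-6 transcripts were quantified.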

[4] = tested on: BV-2; experiment: Antiinflammatory activity against mouse BV2 cells assessed as reduction in LPS-induced IL-6 mRNA expression incubated for 2 hrs followed by LPS stimulation and measured after 6 hrs by qRT-PCR analysis; assay type: functional, cell-based; conditions: time 8.0 hrs; how it was run: as §2
[5] = tested on: BV-2; experiment: Antiinflammatory activity against mouse BV2 cells assessed as reduction in LPS-induced NO production at 20 uM incubated for 2 hrs followed by LPS stimulation and measured after 24 hrs by Griess reagent based assay relative to control; assay type: functional; conditions: BV-2, 26 h; how it was run: as §1

| SMILES | NO production (% of LPS) at 10 µM [1] [%] | viability at 24 h, 10 µM [2] [%] | inhibition [3] | inhibition [4] | NO production (% of LPS) at 20 µM [5] [%] |
| --- | --- | --- | --- | --- | --- |
| CC(=O)OC/C1=C\CC/C(C)=C/CC/C(C)=C/C=C(/C(C)C)[C@@H](O)C1 | 71.3 | 111 |  |  |  |
| C/C1=C\C=C(\C(C)C)[C@@H](O)C[C@]2(C)O[C@H]2CC/C(C)=C/CC1 | 77.9 | 101 |  |  |  |
| C=C1C[C@H](O)/C(C(C)C)=C\C=C(/C)CC/C=C(\C)CC[C@@H]1OO | 74.2 | 103 |  |  |  |
| C/C1=C\C=C(\C(C)C)[C@@H](O)C/C(C)=C/CC/C(C)=C/CC1 | 67.8 | 106 | Dose-Dependent Effect | Dose-Dependent Effect |  |
| C/C1=C\C=C(\C(C)C)CC/C(C)=C/CC/C(C)=C/CC1 | 85.5 | 100 |  |  |  |
| C/C1=C\CC/C(C)=C/C=C(/C(C)C)[C@@H](O)C[C@](C)(O)/C=C/C1 | 79.5 | 95.2 |  |  |  |
| C=C1C[C@H](O)/C(C(C)C)=C\C=C(/C)CC/C=C(\C)CC[C@H]1O | 75.9 | 96 |  |  |  |
| C/C1=C\[C@H]2O[C@](C)(CC[C@H]2C(C)C)[C@@H](O)CC/C(C)=C/CC1 | 87.2 | 99.9 |  |  |  |
| C/C1=C\CC/C(C)=C/C=C(/C(C)C)[C@@H](O)C[C@@](C)(OO)/C=C/C1 | 85.3 | 104 |  |  |  |
| C/C1=C\CC[C@](C)(O)/C=C/[C@H](C(C)C)CC/C(C)=C/CC1 | 76.5 | 106 |  |  |  |
| C/C1=C\CC[C@](C)(O)[C@H]2C=C(C(C)C)[C@H](C/C(C)=C/CC1)O2 | 82 | 99.2 |  |  |  |
| CC(=O)O[C@H]1C/C(C)=C/CCC(C)(O)/C=C/C/C(C)=C/C=C\1C(C)C (stereo partly specified) | 74.4 | 97.2 |  |  |  |
| C/C1=C\C=C(\C(C)C)CC/C(C)=C/CCC(C)(O)/C=C/C1 (stereo unspecified) | 80.2 | 101 |  |  |  |
| C/C1=C/C=C(/C(C)C)[C@@H](O)C/C(C)=C/CC/C(C)=C/CC1 | 88.8 | 103 |  |  |  |
| C=C1CC/C=C(\C)C[C@H](O)/C(C(C)C)=C\C=C(/C)CC[C@H]1O | 84.6 | 102 |  |  |  |
| C=C1CC/C=C(\C)C[C@H](OC(C)=O)/C(C(C)C)=C\C=C(/C)CC[C@H]1O | 74.5 | 108 |  |  |  |
| Oc1ccc(/C=C/c2cc(O)cc(O)c2)cc1 [RESVERATROL] |  |  |  |  | 74.3 |
| CC(=O)OC/C1=C\CC/C(C)=C/CC[C@](C)(O)[C@H]2C=C(C(C)C)[C@H](C1)O2 | 92.7 | 102 |  |  |  |
| C/C1=C\C=C(\C(C)C)[C@@H](O)[C@H](O)/C(C)=C/CC/C(C)=C/CC1 | 68.7 | 101 | Dose-Dependent Effect | Dose-Dependent Effect |  |
